# High-throughput results as filed in PubChem.
# Hits are enriched below; roughly 2% of the tested compounds scored in any of these assays.
# M1 ag: activates human CHRM1 receptor | P11229 | activation, % at 3 µM | 360,000 tested, 0.33% active | CHO-K1 hM1, Fluo-8 calcium fluorescence, agonist mode; 0% DMSO, 100% acetylcholine EC100;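 active means activation above the run's mean compound activation plus 3 SD, cut at about 16% in these data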;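 further: peak over basal fluorescence ratio within a 140 s kinetic read after compound addition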
# Target sequence (P11229 whole entry, looked up): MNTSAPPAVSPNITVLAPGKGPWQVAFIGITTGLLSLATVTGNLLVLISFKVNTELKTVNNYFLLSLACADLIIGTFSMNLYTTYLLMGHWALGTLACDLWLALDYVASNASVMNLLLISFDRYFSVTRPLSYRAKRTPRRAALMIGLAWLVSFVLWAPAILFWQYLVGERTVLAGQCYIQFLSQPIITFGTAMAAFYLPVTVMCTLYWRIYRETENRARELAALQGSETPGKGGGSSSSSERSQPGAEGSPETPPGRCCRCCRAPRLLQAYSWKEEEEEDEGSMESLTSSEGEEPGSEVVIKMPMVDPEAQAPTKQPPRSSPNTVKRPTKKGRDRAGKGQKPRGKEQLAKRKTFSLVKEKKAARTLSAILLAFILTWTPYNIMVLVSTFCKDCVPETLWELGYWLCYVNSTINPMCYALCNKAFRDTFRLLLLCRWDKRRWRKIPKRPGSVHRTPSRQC
# M5 antag: blocks acetylcholine activation of human M5 receptor; CHO-hM5 cells, Fluo-8 calcium fluorescence, ACh EC80; inhibition, % at 3 µM; 360,000 tested, 0.59% active;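 active means inhibition above a per-plate cutoff, the mean of that plate's test compounds plus 3 SD, cut at about 27% in these data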;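 further: 0% = acetylcholine EC80 with DMSO and 100% = DMSO without agonist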
# M5 PAM: CHRM5 positive allosteric modulation; P08912; CHO-K1 hM5, Fluo-8 calcium, ACh EC20 PAM; 0% = ACh EC20, 100% = ACh EC100; activation, % at 3 µM; 360,000 tested, 0.3% active; AID 624038;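 active means activation above the run cutoff, the mean activation of all test compounds plus 3 SD, cut at about 18% in these data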
#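 system = human M5 receptor in CHO-K1 cells | reagent = EC20 acetylcholine as agonist stimulus | compound dosing = single-point, 3 µM nominal | incubation = Fluo-8 loading 80 min at 37 °C plus 30 min room temperature | detection = Fluo-8 calcium dye fluorescence, kinetic read | benchmarks = low control EC20 acetylcholine (0%), high control EC100 acetylcholine (100%)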
# M5 ag: agonists of human muscarinic M5 receptor (CHRM5). P08912. CHO-K1 hM5 cells, Fluo-8 calcium fluorescence; 0% DMSO wells, 100% maximal acetylcholine response. AID 624037. 360,000 tested, 0.19% active. activation, % at 3 µM;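 active means activation above the run's mean over test compounds plus 3 SD, cut at about 23% in these data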;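 further: signal is peak over basal fluorescence ratio across the kinetic read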
# M1 antag: human CHRM1 antagonism; P11229; CHO-K1 hM1, Fluo-8 calcium fluorescence, ACh EC80 antagonist; inhibition, % at 3 µM; 360,000 tested, 1.3% active;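 active means percent inhibition above its own plate's cutoff, namely the mean of that plate's compound wells plus 3 SD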;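 further: peak over basal fluorescence ratio during 140 s after agonist addition; 0% = ACh EC80 plus DMSO and 100% = DMSO alone without agonist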
# CHRM1 PAM: potentiates human M1 receptor response to acetylcholine. CHO-K1 hM1, Fluo-8 calcium fluorescence, ACh EC20; 0% = ACh EC20, 100% = maximal ACh. activation, % at 3 µM. 360,000 tested, 0.088% active. AID 588819; in the data active means activation above about 19%, passing the limit was not always enough
# Active calls of the source: *; nt = no result given.
SMILES,M1 ag,M5 antag,M5 PAM,M5 ag,M1 antag,CHRM1 PAM
COc1ccc(NC(=O)N(C)C[C@@H]2Oc3cc(C#CCN(C)C)ccc3S(=O)(=O)N([C@H](C)CO)C[C@H]2C)cc1,-10,3,4,-2,-6,7
O=C(NCc1ccco1)C(=O)NCC1OCCN1S(=O)(=O)c1cc(F)ccc1F (stereo not given),16*,8,4,0,-2,1
COc1cccc(CNC(=O)C(C)n2ccc3cc(S(=O)(=O)N4CCCCCC4)ccc32)c1 (stereo not given),-3,4,-3,-1,-1,-1
Fc1ccc2[nH]c3c(N4CCc5ccccc5C4)ncnc3c2c1,2,27*,-27,6,41*,-15
CC(C)Oc1ccccc1/C=N/NC(=O)c1ccc(F)cc1,0,10,-6,1,-22,22*
N#Cc1ccccc1OCC(=O)OCC(=O)N1CCCC1,-1,16,-6,2,-6,0
c1cnc(NCCSSCCNc2ncccn2)nc1,-3,6,-8,-1,-12,10
FC(F)Oc1ccc(NC(=S)NC2CCSc3ccccc32)cc1 (stereo not given),0,43*,-18,0,87*,-24
CC(NC(=O)c1ccccc1NC(=O)CN1CCN(c2ccccc2O)CC1)c1ccccc1 (stereo not given),2,18,-12,9,13,-5
C[C@@H]1Cn2cnc(C(=O)Nc3cccc(Cl)c3)c2C(=O)N1,3,3,1,0,-8,2
COc1ccc2c(c1)N(C[C@H](C)CN(C)C)c1ccccc1S2,-7,60*,-19,0,99*,-27
O=C(O)c1cccc(CN2C(=O)c3ccccc3C2=O)c1,1,14,-2,-1,-1,11
O=C(Nc1ccc(Cl)c(Cl)c1)Nc1ccc(Br)cc1F,0,31*,-14,4,28,-19
Brc1cccc(-c2nnc3n2CCCCC3)c1,-5,0,1,-13,-19,3
O=C(CCn1cnc2ccccc2c1=O)Nc1ccc2c(c1)OCCO2,1,-8,25*,-5,7,-4
C[C@@H]1CN([C@@H](C)CO)S(=O)(=O)c2ccc(Br)cc2O[C@H]1CN(C)C(=O)C1CCC1,-2,-4,0,1,5,-14
O=C(NC(NC(=S)Nc1cccc(Cl)c1)C(Cl)(Cl)Cl)OCc1ccccc1 (stereo not given),2,27*,-21,9,20,-21
Cc1cc([N+](=O)[O-])ccc1NCc1ccccc1,-12,12,-21,-7,7,-11
C[C@H](CO)N1C[C@H](C)[C@@H](CN(C)S(=O)(=O)c2ccccc2)Oc2ccc(NC(=O)Nc3ccc(C(F)(F)F)cc3)cc2C1=O,-7,5,-1,1,1,-7
N/C(=N\OC(=O)c1ccc2ccccc2c1)c1ccccn1,-2,0,-7,2,-6,2
C[C@H](O)[C@@H]1CN2CCc3c([nH]c4ccc(-c5ccc6c(c5)OCO6)cc34)[C@@H]2C[C@@H]1N(C)C(=O)Nc1cc(Cl)cc(Cl)c1,-1,4,-2,2,16,-8
COc1cc(/C=C2/C(=O)NN(c3ccc(Cl)cc3)C2=O)cc(Br)c1O,-1,-4,20*,6,-23,17
COc1ccc(N2C(=O)CSC23C(=O)Nc2ccccc23)cc1 (stereo not given),-6,-3,-10,-14,22,-14
COc1ccc(NC(=O)Nc2ccc3c(c2)N(C)C(=O)CS3)cc1Cl,3,31*,-24,9,23,-10
OCCN(CC#CC(O)(c1ccccc1)c1ccccc1)CCO,-7,7,-3,-19,-2,-5
SMILES,M1 ag,M5 antag,M5 PAM,M5 ag,M1 antag,CHRM1 PAM
CC(C)COC(=O)N(C)C[C@H]1OCc2cnnn2CCCC(=O)N([C@H](C)CO)C[C@@H]1C,-4,3,2,-1,-2,1
CCC(C)NC(=O)C1CCN(S(=O)(=O)c2cc([N+](=O)[O-])ccc2Cl)CC1 (stereo not given),-2,10,-7,0,-14,16
Cc1cc(CNC[C@H]2O[C@@H](n3ccc(N)nc3=O)[C@H](O)[C@@H]2O)no1,-2,7,0,0,4,-2
CCOC(=O)N1CCC(N2CCN(S(=O)(=O)c3ccc(C)cc3)CC2)CC1,24*,3,-4,3,-7,-2
CCCN(CCC)Cc1c(C(=O)N/N=C/c2ccco2)nnn1-c1nonc1N,-4,27*,-8,-4,-5,2
Cc1cc(C)c2nc(N3CCC(C(=O)NCCCN4CCCCC4)CC3)sc2c1,-5,9,-21,-6,76*,-20
CC(C)(C)CN1CCC(Oc2cccc(C(=O)NCCCOc3cccnc3)c2)CC1,-5,38*,-11,-8,17,-3
CC(N)C(=O)NC(C(=O)NC(C)C(=O)Nc1cccc2ccccc12)C(C)C (stereo not given),-1,-4,-2,-1,-12,0
COc1cccc(CN2CCC(Oc3ccc(C(=O)NCc4ccccn4)cc3)CC2)c1,-5,-7,4,-8,26,-15
COC(=O)[C@@]12C[C@@H](CC(=O)NCc3cccc(C(F)(F)F)c3)C(=O)N(Cc3cccc4ccccc34)C1=CCC(C)(C)C2,nt,-11,10,2,nt,nt
CN(C)CCOC1(Cc2ccc(F)cc2)CCC(C(C)(C)C)CC1 (stereo not given),11,-22,19*,16,-1,1
O=c1oc2c3c4c(cc2c(C(F)(F)F)c1CCN1CCOCC1)CCCN4CCC3,25*,10,-6,10,15,-3
Cc1nc2c(OCCC3CCCCC3)cccn2c1N(C)C(=O)CCC1CCCC1,-5,4,-8,-3,-14,9
CN(C)CCN(C)C1CN(C2CCCC2)S(=O)(=O)C1 (stereo not given),-11,5,-2,-5,-10,4
CCCCNC(=O)C1c2ccccc2OCC(=O)N1Cc1cccnc1 (stereo not given),nt,-3,1,0,nt,nt
Cc1ccc(N(C)C(=O)N2CCN(S(=O)(=O)c3ccc(C)cc3)CC2)cc1,19*,-1,-5,7,-15,25*
CCN(CC)CCC(O)(c1ccccc1)C1CCCCC1 (stereo not given),-10,89*,-33,-22,100*,-30
O=S1(=O)CCN(C2CCCCCCC2)CC1,-2,5,-5,0,-10,3
FC(F)(F)c1ccc(CN2C[C@@H]3C(c4ccc(C(F)(F)F)cc4)C4(c5cccnc5)CC3(C4)[C@H]2c2ccccc2)cc1 (stereo not given in full),-8,1,-2,4,-6,2
CCOc1ccc(CCNC(=O)Cn2ccc3ccccc3c2=O)cc1OCC,-3,0,20*,0,-8,4
OC(CN1CCCCC1)CN(c1ccccc1)c1ccccc1 (stereo not given),-10,8,-27,-11,51*,-25
